Screening results from PubChem.
HKDC1 inhibitor – HKDC1 hexokinase inhibitors, primary screen, biochemical, fluorescence, uHTS; 0.16% of 340,000 active; recombinant HKDC1, G6PDH/diaphorase resazurin coupled fluorescence; inhibition, % at 20 µM;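 active means inhibition above about 35% when tested at 20 µM, limit read from the data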;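 further: plate controls were DMSO wells with enzyme for no effect and DMSO wells lacking enzyme for full effect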
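Test system: recombinant HKDC1 (HK5) hexokinase enzyme, produced in-house / Doses: 20 µM test compound, 1% DMSO / Timing: 90 min, room temperature / Detection: G6PDH/diaphorase-coupled fluorescence, 1 mM NADP, 100 µM resazurin, 525/613 nm / Control set: DMSO wells with and without enzyme mix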
TDP2 absorb – human TDP2 enzyme inhibitors, primary screen, biochemical, epi absorbance, recombinant enzyme. Tyrosyl-DNA phosphodiesterase 2 (Homo sapiens), O95551. T5PNP hydrolysis, p-nitrophenol absorbance 415 nm. inhibition, % at 12.8 µM. 0.34% of 370,000 active. AID 720702, 2013;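 active means inhibition above the mean of all tested compounds plus 3 SD, set per campaign, cut at about 25% in these data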;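 further: 0% = DMSO with enzyme and 100% = buffer with substrate but no TDP2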
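Read-out basis: percent inhibition. System: recombinant human TDP2. Buffer or medium: Mg2+-containing Tris-HCl buffer, pH 7.5. Repeats: single replicate. Timing: reaction 2 h, 37 °C. Benchmarks: high control without enzyme, low control DMSO plus TDP2. Probe or stimulus: 5 mM T5PNP. Doses: 12.8 µM only. Measured by: epi absorbance of p-nitrophenol freed from T5PNP by hydrolysis.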
CTSL1 counter – Fasciola hepatica cathepsin L1 inhibitors, primary screen, counter-screen for PFM18AAP inhibitor project, biochemical, QFRET, fluorogenic peptide substrate | recombinant F. hepatica cathepsin L1, Z-Leu-Arg-MCA fluorescence | inhibition, % at 5.96 µM | 0.49% of 300,000 active;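 active means inhibition above the mean of all tested compounds plus 3 SD, set per screening campaign, cut at about 17% in these data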;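 further: 0% = plate median of test compound wells and 100% = 1 µM Z-Phe-Ala-diazomethylketone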
PAD4 FP inh – human PAD4 inhibitors, primary screen, biochemical, fluorescence polarization, 1536-well format | Protein-arginine deiminase type-4 (Homo sapiens), Q9UM07 | recombinant PAD4, RCA probe fluorescence polarization | inhibition, % at 6.36 µM | 0.41% of 330,000 active | AID 485272, 2010;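 active means percent inhibition above a cutoff equal to the mean of all tested compounds plus 3 SD, cut at about 15% in these data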;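 further: 0% = PAD4 with RCA probe and DMSO and 100% = probe without PAD4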
GSTO1 counter – inhibitors of recombinant GSTO1, primary screen, counter-screen for RBBP9 inhibitor project, biochemical, fluorescence polarization. Glutathione S-transferase omega-1 (Homo sapiens), P78417. activity-based probe fluorescence polarization. AID 1974, 2009. 1.1% of 300,000 active. inhibition, % at 5.96 µM;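 active means inhibition above the campaign mean inhibition plus 3 SD, cut at about 35% in these data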;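 further: 0% = GSTO1-1 with DMSO and 100% = wells lacking GSTO1-1 enzyme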
Target sequence (P78417 whole entry, looked up): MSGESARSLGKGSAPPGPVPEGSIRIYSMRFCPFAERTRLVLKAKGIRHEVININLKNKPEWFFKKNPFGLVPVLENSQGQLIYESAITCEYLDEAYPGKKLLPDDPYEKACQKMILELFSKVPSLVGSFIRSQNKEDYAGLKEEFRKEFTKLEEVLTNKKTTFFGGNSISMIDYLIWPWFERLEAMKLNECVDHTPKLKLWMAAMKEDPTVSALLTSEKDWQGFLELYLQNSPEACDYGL
UCH37 DUB inh – inhibitors of human UCH37 deubiquitinase, primary screen, biochemical, Ub-AMC cleavage, fluorescence. inhibition, % (no concentration beside the values). Ubiquitin carboxyl-terminal hydrolase isozyme L5 (Homo sapiens), Q9Y5K5. 0.33% of 330,000 active. purified proteasome/UCH37;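 active means mean inhibition over replicate wells above about 20%, limit read from the data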;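 further: 0% = compound-free wells with enzyme and 100% = wells lacking proteasome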
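System: Proteasome-associated human UCH37 deubiquitinase; Input: 0.15 nM proteasome in added enzyme buffer; Also added: Ub-AMC substrate from 1 µM stock; Incubation: 30 min compound-proteasome preincubation then 25 min substrate reaction, room temperature; Detection: fluorescence, ex 355 nm, em 460 nm; Read-out: % inhibition of Ub-AMC cleavage fluorescence; Benchmarks: no-proteasome and no-compound wells.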
GSTO1 confirm – GSTO1 inhibitor hit confirmation, counter-screen for RBBP9 inhibitor project, biochemical, fluorescence polarization, triplicate | shares compounds with GSTO1 counter | inhibition, % at 5.96 µM | AID 2176, 2009 | 54% of 2,400 active | recombinant GSTO1, probe fluorescence polarization;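 active means inhibition above the primary screen's cutoff, its mean inhibition plus 3 SD, cut at about 35% in these data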;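 further: loss of polarization as inhibitors block binding of rhodamine sulfonate ester activity probe; 0% = GSTO1 with DMSO and 100% = wells lacking GSTO1 enzyme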
GSTO1 recomb ABPP – inhibitors of purified human GSTO1, late-stage follow-up, biochemical, gel ABPP, SE-Rh probe, percent inhibition; shares compounds with GSTO1 counter; recombinant GSTO1, gel ABPP SE-Rh probe fluorescence; inhibition, % at 1 µM; 30% of 130 active; AID 463110, 2010;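 active means inhibition of the enzyme GSTO1 above about 75%, limit read from the data; inactive means inhibition below that limit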
An asterisk follows results filed as active; i = inactive; . = not tested or not shown; ! = repeats disagree. The list is not random: actives were taken first. Their share in the collection is about 1.6%.

SMILES	HKDC1 inhibitor	TDP2 absorb	CTSL1 counter	PAD4 FP inh	GSTO1 counter	UCH37 DUB inh	GSTO1 confirm	others
O=c1[nH]c(O)c(N=Nc2ccc(S(=O)(=O)N3CCOCC3)cc2)c(=O)[nH]1	2	-2	2	-5	38*	5	46*
O=C(COc1ccccc1)N1CCN(C/C=C/c2ccccc2)CC1	-4	-9	-3	-2	6	1	.
NCC(O)c1cc(O)c(O)cc1F (configuration not stated)	7	14	-2	-7	50*	1	8
COCCNC(=O)c1c(N)n(Cc2ccco2)c2nc3ccccc3nc12	0	7	1	-7	21	i	.
CCCC12CN3CCN(CC(C3)C1=NNC(=O)c1ccncc1)C2	.	.	.	.	.	1	.
CC(C)Oc1ccc(Cc2c(O)[nH]c(=O)[nH]c2=O)cc1	-3	1	0	-2	40*	9	5
CCn1cc(C=c2sc3n(c2=O)C2c4ccccc4OC(C)(N=3)C2C(=O)OC)c(C)n1 (configuration not stated)	.	.	.	.	.	11	.
CN1CCc2cc(O)cc3c2[C@H]1Cc1ccc(O)c(O)c1-3	1	14	-5	10	99*	-1	10
Cc1nc(CCl)cc(=O)[nH]1	-8	7	2	0	69*	1	77*	GSTO1 recomb ABPP=17
CC(=O)OC1(c2ccccc2)CCN(C)CC1(C)C (configuration not stated)	-2	-1	1	-1	5	3	.
COc1ccc(OC(=O)N(C)C)c(CN(C)C)c1	-5	-10	-1	0	-1	3	.
Cc1ccccc1-n1c(O)c(C=Nc2ccc(N(C)C)cc2)c(=O)[nH]c1=O	11	8	-1	9	45*	12	6
C[C@H]1CCCC(=O)CCCC=Cc2cc(O)cc(O)c2C(=O)O1	.	.	.	.	.	5	.
COP(=O)(OC)C(O)C(Cl)(Cl)Cl (configuration not stated)	.	.	1	-1	44*	.	34
O=C1NC(=O)C2(Cc3ccccc3N3CCCC32)C(=O)N1c1cccc(Cl)c1 (configuration not stated)	1	-11	1	-2	-1	-9	.
O=P1(Oc2ccccc2)C[C@@H](O)[C@@H](O)[C@H](COCc2ccccc2)O1 (some centres not stated)	-7	4	-1	1	73*	-14	5
CN(C)C1C(=O)C(C(N)=O)=C(O)C2(O)C(=O)C3=C(O)c4c(O)cccc4C(C)(O)C3CC12 (configuration not stated)	-1	.	-4	-1	70*	0	28
CC12CC[C@H]3[C@@H](CCC4(O)C[C@H](O)CCC34C=NNC(=O)Cc3ccccc3)C1(O)CCC2C1=CC(=O)OC1 (some centres not stated)	.	.	.	.	.	4	.
CC(C)c1ccc(-n2c(O)c(/C=N/NC(=O)c3ccccc3O)c(=O)[nH]c2=S)cc1	-5	-23	2	-5	3	-27	.
O=C(NC1(C(F)(F)F)Oc2ccc(Cl)cc2O1)N1CCC2(CC1)OCCO2 (configuration not stated)	6	4	-4	-4	62*	1	7
